Test results: ChEMBL document CHEMBL3351694, “Synthesis and SAR studies of benzyl ether derivatives as potent orally active S1P₁ agonists” (Bioorg Med Chem, 2014); call rule not given here
pEC50: −log10 of the molar value.

How the values were obtained:
[1] = tested on: Rattus norvegicus; assay: Immunosuppressive activity in Lewis rat injected with WKAH/Hkm rat spleen cells assessed as inhibition of host versus graft reaction by measuring popliteal lymph nodes weight dosed orally at 1 mg/kg once daily for 4 successive days starting on day of spleen cell injection; type: functional; conditions: route oral
Summary of the method: (§1)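 Lewis rats received 1×10^7 WKAH/Hkm splenocytes intracutaneously into both hind footpads. Syngeneic controls received Lewis splenocytes. Compound suspended in 0.5% tragacanth, given orally at 5 mL/kg once daily for 4 days from the day of cell injection; 5 rats/group. Popliteal lymph node weight gain measured relative to allogeneic control. ID50 by least squares from at least three doses.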

[2] = Drug metabolism in rat plasma assessed as compound phosphorylation at 100 ug/ml at 37 degC after 3 hrs by HPLC method; type: ADME, cell-free; conditions: read-out: Drug metabolism
Summary of the method: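 Rat whole blood, citrate-treated, spiked with compound from 100 µg/mL DMSO stock and held 3 h at 37 °C. Methanol quench, centrifugation twice at 4 °C, reversed-phase HPLC with CH3CN/0.1% TFA gradient. Phosphorylation given as ratio of HPLC peak areas of phosphate to remaining parent.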

[3] = Half life in Lewis rat at 1 mg/kg, po; type: ADME, organism-based; set-up: dose 1 mg/kg, route oral; conditions: in vivo
Summary of the method: (§2)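 Single oral dose of 1.0 mg/kg parent compound in rats, n = 2 or 3. Plasma levels measured for parent and its phosphate. Cmax, AUC0-48 and T1/2 derived from plasma concentration. Half-life of phosphate taken from plasma phosphate level after dosing at 1.0 mg/kg p.o., n = 2.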

[4] = Half life in rat at 1 mg/kg, po; type: ADME, organism-based; set-up: dose 1 mg/kg, route oral; conditions: in vivo; summary of the method: as §2
[5] = Cmax in rat at 1 mg/kg, po; type: ADME, organism-based; set-up: dose 1 mg/kg, route oral; conditions: in vivo; summary of the method: as §2
[6] = AUC (0 to 48 hrs) in rat at 1 mg/kg, po; type: ADME, organism-based; set-up: time < 48 hr, dose 1 mg/kg, route oral; conditions: plasma; summary of the method: as §2
[7] = tested on: Rattus norvegicus; assay: Induction of lymphopenia in Lewis rat assessed as reduction in lymphocyte numbers at 0.1 mg/kg, po after 4 hrs by automatic hemacytometry relative to untreated control; type: functional; set-up: scale not given: the % may be the effect or the level left
Summary of the method: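 Male Lewis rats, 5 weeks old, 5 per group, given saline vehicle or 0.1 mg/kg compound orally. EDTA blood drawn before and 4 h after dosing. Lymphocytes counted by automatic hemacytometer; untreated rats also counted.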

[8] = Metabolic stability in rat hepatic microsomes assessed as parent compound remaining after 30 mins at 37 degC; type: ADME, microsome; conditions: liver microsomes
Summary of the method: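 Compound incubated with rat hepatic microsomes for 30 min at 37 °C; percentage of compound remaining reported.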

[9] = tested on: Rattus norvegicus; assay: Immunosuppressive activity in Lewis rat injected with WKAH/Hkm rat spleen cells assessed as inhibition of host versus graft reaction by measuring popliteal lymph nodes weight dosed orally at 5 mL/kg once daily for 4 successive days starting on day of spleen cell injection; type: functional; conditions: po, read-out: ID50 (the source's name); summary of the method: as §1
[10] = molecular target: Sphingosine 1-phosphate receptor 1 (Homo sapiens, UniProt P21453); assay: Agonist activity at human S1P1 receptor expressed in CHOK1 cell membranes by [35S]GTPgammaS binding assay; type: functional, CHO-K1
Sequence of Sphingosine 1-phosphate receptor 1 (P21453 whole entry): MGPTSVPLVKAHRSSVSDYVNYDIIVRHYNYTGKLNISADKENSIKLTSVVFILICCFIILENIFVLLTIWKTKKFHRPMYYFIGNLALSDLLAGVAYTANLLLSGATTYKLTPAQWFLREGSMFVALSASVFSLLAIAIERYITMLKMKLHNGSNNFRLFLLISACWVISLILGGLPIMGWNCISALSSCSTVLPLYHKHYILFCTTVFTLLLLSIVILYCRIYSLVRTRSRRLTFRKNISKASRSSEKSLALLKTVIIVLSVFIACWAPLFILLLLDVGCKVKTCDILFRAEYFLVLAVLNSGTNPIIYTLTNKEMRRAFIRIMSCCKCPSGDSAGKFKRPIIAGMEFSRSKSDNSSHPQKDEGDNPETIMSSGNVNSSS
Summary of the method: (§3)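 Membranes of CHO-K1 cells transfected with human S1P1 or S1P3. Phosphorylated compounds tested. Buffer: 50 mM HEPES pH 7.5, 100 mM NaCl, 5 mM MgCl2, 0.05 mg/mL saponin, with GDP and DTT. Started with [35S]GTPγS plus membrane, 60 min at room temperature, then filter harvest and scintillation counting. Binding expressed as % of 20 µM Sph-1-P response, blank-corrected, n = 2.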

[11] = molecular target: Sphingosine 1-phosphate receptor 3 (Homo sapiens, UniProt Q99500); assay: Agonist activity at human S1P3 receptor expressed in CHOK1 cell membranes by [35S]GTPgammaS binding assay; type: functional, CHO-K1; summary of the method: as §3
Sequence of Sphingosine 1-phosphate receptor 3 (Q99500 whole entry): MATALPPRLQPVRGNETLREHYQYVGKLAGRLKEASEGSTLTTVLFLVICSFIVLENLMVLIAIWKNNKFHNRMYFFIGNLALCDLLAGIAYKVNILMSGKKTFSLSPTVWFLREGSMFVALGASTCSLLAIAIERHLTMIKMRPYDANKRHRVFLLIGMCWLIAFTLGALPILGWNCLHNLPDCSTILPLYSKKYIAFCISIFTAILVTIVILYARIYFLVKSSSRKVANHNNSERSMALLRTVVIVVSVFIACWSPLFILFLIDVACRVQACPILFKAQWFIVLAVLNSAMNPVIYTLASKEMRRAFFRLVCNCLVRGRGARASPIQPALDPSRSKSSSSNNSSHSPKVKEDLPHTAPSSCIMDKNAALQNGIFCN

[12] = species on record: Homo sapiens; assay: Selectivity index, ratio of EC50 for human S1P3 receptor to EC50 for human S1P1 receptor
[13] = tested on: Rattus norvegicus; assay: Drug level in Wistar Imamichi rat at 1 to 30 mg/kg, po; type: ADME, organism-based; set-up: dose 1-30 mg/kg, route oral; conditions: in vivo

metabolised at 3 h, 100 ug/ml [2]	half-life [4]	Cmax [5]	AUC(0-t) at 48 h [6]	remaining at 0.5 h [8]	pEC50 [10]	pEC50 [11]	Ratio EC50 [12]	SMILES	further results
6%	–	–	–	–	–	–	–	Cc1ccc(CCCC(=O)c2cc(C)c(COC[C@@](C)(N)CO)cc2C)cc1	inhibition in vivo at 1 mg/kg [1]: 11%
39.5%	5.7 h	13 ng/mL	120 ng·h/mL	51%	–	–	–	Cc1ccc(CCCC(=O)c2ccc(COC[C@@](C)(N)CO)cc2)cc1.Cl	half-life [3]: 7.8 h; Activity [7]: 39.5%; ED50 [9]: 0.27 mg/kg
–	–	–	–	–	8.66	6.47	155	Cc1ccc(CCCC(=O)c2cc(C)c(COC[C@@](C)(N)COP(=O)(O)O)c(C)c2)cc1	–
–	–	–	–	–	8.64	4.92	5220	CCc1cc(C(=O)CCCc2ccc(C)cc2)ccc1COC[C@@](C)(N)COP(=O)(O)O	–
–	4.3 h	104 ng/mL	806 ng·h/mL	92%	8.52	6.74	60	Cc1ccc(CCCC(=O)c2ccc(COC[C@@](C)(N)COP(=O)(O)O)c(C)c2)cc1	–
–	–	–	–	–	8.55	7.22	21	Cc1ccc(CCCC(=O)c2ccc(COC[C@@](C)(N)COP(=O)(O)O)c(F)c2)cc1	–
13.9%	–	–	–	–	–	–	–	CCc1cc(C(=O)CCCc2ccc(C)cc2)ccc1COC[C@@](C)(N)CO	inhibition in vivo at 1 mg/kg [1]: 10%
–	4.6 h	97 ng/mL	658 ng·h/mL	86%	8.40	6.66	55	Cc1ccc(CCCC(=O)c2ccc(COC[C@@](C)(N)COP(=O)(O)O)c(Cl)c2)cc1	–
–	–	–	–	> 100%	–	–	–	CCCCCCCCc1ccc(CC[C@](N)(CO)COP(=O)(O)O)cc1 [FTY720-P]	–
83.8%	4.6 h	18 ng/mL	144 ng·h/mL	38%	–	–	–	Cc1ccc(CCCC(=O)c2ccc(COC[C@@](C)(N)CO)c(Cl)c2)cc1.Cl	Drug uptake [13]: Dose-dependent effect; ED50 [9]: 0.39 mg/kg
–	7.8 h	72 ng/mL	799 ng·h/mL	92%	8.15	6.70	29	Cc1ccc(CCCC(=O)c2ccc(COC[C@@](C)(N)COP(=O)(O)O)cc2)cc1	–
–	–	–	–	–	7.72	< 4.70	> 1050	Cc1ccc(CCCC(=O)c2ccc(COC[C@@](C)(N)COP(=O)(O)O)cc2C)cc1	–
38.4%	4.1 h	34 ng/mL	200 ng·h/mL	36%	–	–	–	Cc1ccc(CCCC(=O)c2ccc(COC[C@@](C)(N)CO)c(C)c2)cc1.Cl	Drug uptake [13]: Dose-dependent effect; ED50 [9]: 0.43 mg/kg
–	–	–	–	97%	–	–	–	CCCCCCCCc1ccc(CCC(N)(CO)CO)cc1 [FINGOLIMOD]	half-life [3]: 32 h; Activity [7]: 21%; ED50 [9]: 0.33 mg/kg
–	–	–	–	–	8.19	< 4.70	> 3080	Cc1ccc(CCCC(=O)c2cc(C)c(COC[C@@](C)(N)COP(=O)(O)O)cc2C)cc1	–
